Experiments:
[1] = target: T1, Adenosine receptor A1 (Homo sapiens) (UniProt P30542); assay: Displacement of [3H]-DPCPX from human adenosine A1 receptor expressed in CHO cell membranes at 10 uM by scintillation counting analysis relative to control
T1 sequence (whole entry): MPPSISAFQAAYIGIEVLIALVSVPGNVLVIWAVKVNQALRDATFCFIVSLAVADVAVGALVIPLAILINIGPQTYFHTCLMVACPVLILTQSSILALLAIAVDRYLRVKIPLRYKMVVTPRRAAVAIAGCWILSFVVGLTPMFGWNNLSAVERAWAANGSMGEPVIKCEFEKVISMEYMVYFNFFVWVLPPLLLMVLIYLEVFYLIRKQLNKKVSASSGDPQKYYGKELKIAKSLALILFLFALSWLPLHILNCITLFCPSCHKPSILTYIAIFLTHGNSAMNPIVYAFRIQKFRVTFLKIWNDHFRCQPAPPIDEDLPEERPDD
Outline: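 hA1-CHO membranes, pretreated with adenosine deaminase, in 50 mM Tris-HCl pH 7.4 with 1 nM [³H]DPCPX. Incubated 120 min at 25 °C. Compound 10 µM added from 100-fold DMSO stock, 1% DMSO final. Bound ligand collected on glass-fibre filters and counted by scintillation; percent inhibition of specific binding.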

[2] = target: T1, Adenosine receptor A1 (Homo sapiens); assay: Potentiation of CCPA-induced displacement of [3H]-DPCPX from human adenosine A1 receptor expressed in CHO cell membranes at 10 uM after 90 mins relative to CCPA-treated control
Outline: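 CCPA (0.01 nM–1 µM) competition against [³H]DPCPX in hA1-CHO membranes, with or without compound at 10 µM. Nonspecific binding defined with 1 µM DPCPX. Ki calculated from IC50 by the Cheng-Prusoff equation; CCPA Ki shift given as fold change; three experiments.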

[3] = target: T2, Adenosine receptor A3 (Homo sapiens) (UniProt P0DMS8); assay: Displacement of [3H]-MRE-3008-F20 from human adenosine A3 receptor expressed in CHO cell membranes at 10 uM by scintillation counting analysis relative to control
T2 sequence (whole entry): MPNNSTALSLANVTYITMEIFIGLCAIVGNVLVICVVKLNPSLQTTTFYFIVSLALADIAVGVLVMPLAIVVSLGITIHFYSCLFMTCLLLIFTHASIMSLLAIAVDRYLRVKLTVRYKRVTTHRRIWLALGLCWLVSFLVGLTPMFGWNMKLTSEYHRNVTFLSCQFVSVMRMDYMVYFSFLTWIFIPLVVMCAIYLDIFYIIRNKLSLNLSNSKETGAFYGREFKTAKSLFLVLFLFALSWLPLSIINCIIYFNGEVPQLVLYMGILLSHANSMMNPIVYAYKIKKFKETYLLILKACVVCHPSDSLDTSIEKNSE
Outline: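 A3-expressing CHO membranes in 50 mM Tris-HCl, 10 mM MgCl₂, 1 mM EDTA pH 7.4 with 2 nM [³H]MRE-3008-F20. Incubated 120 min at 4 °C. Compound 10 µM in 1% DMSO final. Filtration and scintillation counting; percent inhibition of specific binding.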

[4] = target: T1, Adenosine receptor A1 (Homo sapiens); assay: Potentiation of [3H]CCPA binding to human adenosine A1 receptor expressed in CHO cell membranes at 10 uM after 90 mins relative to [3H]CCPA-treated control
[5] = target: T1, Adenosine receptor A1 (Homo sapiens); assay: (§1) Allosteric enhancement of human adenosine A1 receptor expressed in CHO cells assessed as inhibition of forskolin-stimulated cAMP production at 10 uM preincubated for 10 mins followed by forskolin challenge measured after 5 mins by scintillation counting analysis relative to control; type: functional, cell-based
Outline: (§2)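 hA1-CHO cells (10⁶ cells/mL) in phosphate buffer with adenosine deaminase 1.0 IU/mL and Ro 20-1724 0.5 mM, preincubated 10 min at 37 °C. Compound added for 10 min, alone or at 100 nM with CCPA 1 pM. Forskolin 1 µM added for 5 min, stopped with cold 6% TCA. cAMP measured by [³H]-cAMP competition protein-binding assay; percent inhibition versus control; three experiments.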

[6] = target: Adenosine receptor A2a (Homo sapiens) (UniProt P29274); assay: Displacement of [3H]-ZM241385 from human adenosine A2A receptor expressed in CHO cell membranes at 10 uM by scintillation counting analysis relative to control
Outline: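 A2A-expressing CHO membranes, pretreated with adenosine deaminase, in 50 mM Tris-HCl, 10 mM MgCl₂ pH 7.4 with 1 nM [³H]ZM 241385. Incubated 60 min at 4 °C. Compound 10 µM in 1% DMSO final. Filtration and scintillation counting; percent inhibition of specific binding.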

[7] = target: T1, Adenosine receptor A1 (Homo sapiens); assay: as §1, with “100 nM” for “10 uM”, “analysis in presence of CCPA” for “analysis”; type: functional, cell-based; outline: as §2

Chain of Adenosine receptor A2a (Homo sapiens) (P29274 whole entry): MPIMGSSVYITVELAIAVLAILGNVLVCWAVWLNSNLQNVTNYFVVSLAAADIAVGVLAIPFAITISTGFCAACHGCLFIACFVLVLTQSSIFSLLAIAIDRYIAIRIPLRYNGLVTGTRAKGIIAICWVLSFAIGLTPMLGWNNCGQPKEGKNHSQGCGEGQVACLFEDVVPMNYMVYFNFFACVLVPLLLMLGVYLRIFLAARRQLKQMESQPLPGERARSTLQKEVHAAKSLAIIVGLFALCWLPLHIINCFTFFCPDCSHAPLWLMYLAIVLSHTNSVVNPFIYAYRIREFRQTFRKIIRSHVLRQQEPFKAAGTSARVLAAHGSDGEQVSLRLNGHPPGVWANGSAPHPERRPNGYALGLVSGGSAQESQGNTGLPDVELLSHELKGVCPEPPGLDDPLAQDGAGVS

| Compound | inhibition [1] | fold change (FC) [2] | inhibition [3] | fold change (FC) [4] | inhibition [5] | inhibition [6] | inhibition [7] |
| --- | --- | --- | --- | --- | --- | --- | --- |
| CC(C)Cc1csc(N)c1C(=O)c1ccc(Cl)cc1 | 1% | 3.4 | 1% | 1.6 | 17% | 1% | 19% |
| CC(C)(C)Cc1c(-c2cc(F)ccc2F)sc(N)c1C(=O)c1ccc(Cl)cc1 | 3% | 3.4 | 1% | 5.3 | 46% | 1% | 45% |
| CC(C)(C)Cc1c(-c2ccccc2)sc(N)c1C(=O)c1ccccc1Cl | 1% | 3.9 | 1% | 5.4 | 38% | 1% | 41% |
| Cc1cccc(-c2sc(N)c(C(=O)c3ccc(Cl)cc3)c2CC(C)(C)C)c1 | 1% | 4.1 | 1% | 4.7 | 47% | 1% | 51% |
| CC(C)(C)Cc1csc(N)c1C(=O)c1cccc(C(F)(F)F)c1 | 1% | 1.7 | 1% | 2.6 | 28% | 1% | 30% |
| COc1ccc(-c2sc(N)c(C(=O)c3ccc(Cl)cc3)c2CC(C)(C)C)cc1 | 1% | 4.3 | 2% | 6.1 | 44% | 1% | 43% |
| CC(C)(C)Cc1c(-c2cccnc2)sc(N)c1C(=O)c1ccc(Cl)cc1 | 1% | 2.2 | 1% | 3.7 | 37% | 1% | 41% |
| CC(C)(C)Cc1c(-c2c(F)cccc2F)sc(N)c1C(=O)c1ccc(Cl)cc1 | 1% | 2.4 | 1% | 4.2 | 45% | 2% | 46% |
| CC(C)(C)c1csc(N)c1C(=O)c1ccc(Cl)cc1 | 1% | 1.6 | 1% | 1.3 | 11% | 1% | 18% |
| COc1ccc(-c2sc(N)c(C(=O)c3ccc(C)cc3)c2CC(C)(C)C)cc1 | 1% | 5.4 | 5% | 7.4 | 64% | 3% | 60% |
| Cc1c(Br)sc(N)c1C(=O)c1ccc(Cl)cc1 | 1% | 1.9 | 1% | 1.8 | 21% | 1% | 25% |
| COc1ccc(-c2sc(N)c(C(=O)c3cccc(Cl)c3)c2CC(C)(C)C)cc1 | 1% | 3.7 | 2% | 6 | 53% | 1% | 56% |
| CC(C)(C)Cc1c(-c2ccc(Cl)c(Cl)c2)sc(N)c1C(=O)c1ccc(Cl)cc1 | 1% | 4.3 | 1% | 6 | 59% | 1% | 61% |
| CC(C)c1ccc(-c2sc(N)c(C(=O)c3ccc(Cl)cc3)c2CC(C)(C)C)cc1 | 1% | 4.1 | 1% | 5.6 | 56% | 1% | 58% |
| CC(C)(C)Cc1c(-c2ccc(Cl)cc2)sc(N)c1C(=O)c1ccc(Cl)cc1 | 1% | 4 | 1% | 5.8 | 57% | 1% | 58% |
| COc1ccc(-c2sc(N)c(C(=O)c3ccc(Cl)cc3)c2C)cc1 | 1% | 1.8 | 1% | 2.1 | 24% | 1% | 22% |
| Cc1c(-c2ccccc2)sc(N)c1C(=O)c1ccc(Cl)cc1 | 1% | 1.5 | 1% | 1.5 | 18% | 8% | 20% |
| CC(C)(C)Cc1c(-c2ccccc2)sc(N)c1C(=O)c1ccc(Cl)c(Cl)c1 | 1% | 4.8 | 6% | 5.9 | 56% | 1% | 57% |
| CC(C)(C)Cc1csc(N)c1C(=O)c1ccc(Cl)cc1 | 1% | 1.6 | 5% | 3.9 | 35% | 6% | 37% |
| CC(C)(C)Cc1csc(N)c1C(=O)c1ccc(Cl)c(Cl)c1 | 1% | 2 | 10% | 4.1 | 43% | 1% | 41% |
| COc1ccc(-c2sc(N)c(C(=O)c3cccc(C(F)(F)F)c3)c2CC(C)(C)C)cc1 | 2% | 1.8 | 1% | 4 | 44% | 1% | 46% |
| Cc1noc(C)c1-c1sc(N)c(C(=O)c2ccc(Cl)cc2)c1CC(C)(C)C | 1% | 1.1 | 1% | 1.4 | 12% | 1% | 19% |
| CC(C)(C)Cc1c(-c2cn[nH]c2)sc(N)c1C(=O)c1ccc(Cl)cc1 | 1% | 1.7 | 1% | 2.5 | 27% | 1% | 31% |
| CC(C)(C)Cc1c(-c2ccccn2)sc(N)c1C(=O)c1ccc(Cl)cc1 | 1% | 2.2 | 1% | 3.5 | 40% | 1% | 43% |
| CC(C)(C)Cc1c(-c2ccsc2)sc(N)c1C(=O)c1ccc(Cl)cc1 | 2% | 4.7 | 4% | 6.4 | 62% | 1% | 67% |
| COc1ccccc1-c1sc(N)c(C(=O)c2ccc(Cl)cc2)c1CC(C)(C)C | 1% | 1.9 | 1% | 2.5 | 27% | 1% | 29% |
| CC(C)(C)Cc1csc(N)c1C(=O)c1cccc(Cl)c1 | 2% | 1.5 | 8% | 4.3 | 45% | 1% | 42% |
| Cc1sc(N)c(C(=O)c2cccc(C(F)(F)F)c2)c1C | 1% | 1.5 |  | 1.3 |  | 1% |  |
